Measured values as given in publication PMC12062833 (RSC Medicinal Chemistry, 2025).
Values after ≈ are worked out from the molar mass of the structure shown. “Also recorded” adds a separate entry of the source.

Experiments:
[1] = tested on: Pseudomonas aeruginosa (ATCC 9027); test: Antibacterial MIC, macrodilution method, P. aeruginosa; format: cell-based; conditions: ATCC9027, read-out: MIC P. aeruginosa
In short: (§1)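 CLSI M07-A9 tube macrodilution. Strains were grown overnight on nutrient agar at 37 °C, and colonies were suspended in Mueller-Hinton broth. Inoculum was 1 × 10^6 per mL (5 × 10^5 per mL in test). DMSO stock was 5120 μg/mL. Final concentrations were 256 to […] in 2 mL. Tubes were incubated at 37 °C for 16–20 h. Controls were inoculum with and without 1% DMSO, and broth alone.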

[2] = tested on: HL-60 acute myeloid leukemia cells; test: Antiproliferative assay; format: cell-based; conditions: Homo sapiens, HL-60, 72 h, read-out: IC50 HL-60
In short: (§2)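 Adherent lines were seeded at 500 (Capan-1), 1000 (LN-229, HCT-116) or 1500 (NCI-H460) cells/well and dosed after overnight incubation. Suspension lines were seeded at 2500 (HL-60, K-562, Z-138) or 5500 (DND-41) cells/well directly onto compound. Seven 5-fold concentrations ran from 100 to 0.006 μM for 72 h. Viability was read as MTS absorbance at 490 nm after 3 h, and IC50 was derived from OD values. Two independent experiments.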

[3] = tested on: Staphylococcus aureus (ATCC 25923); test: Antibacterial MIC, macrodilution method, S. aureus; format: cell-based; conditions: ATCC25923, read-out: MIC S. aureus
In short: as §1

[4] = tested on: Capan-1 pancreatic adenocarcinoma cells; test: Antiproliferative assay; format: cell-based; conditions: Homo sapiens, CAPAN-1, 72 h, read-out: IC50 Capan-1
In short: as §2

[5] = tested on: NCI-H460 non-small cell lung cancer cells; test: Antiproliferative assay; format: cell-based; conditions: Homo sapiens, NCI-H460, 72 h, read-out: IC50 NCI-H460
In short: as §2

[6] = tested on: LN-229 glioblastoma cells; test: Antiproliferative assay; format: cell-based; conditions: Homo sapiens, LN-229, 72 h, read-out: IC50 LN-229
In short: as §2

[7] = tested on: Escherichia coli (ATCC 25922); test: Antibacterial MIC, macrodilution method, E. coli; format: cell-based; conditions: ATCC25922, read-out: MIC E. coli
In short: as §1

[8] = tested on: Enterococcus faecalis (ATCC 29212); test: Antibacterial MIC, macrodilution method, E. faecalis; format: cell-based; conditions: MHB, 37 °C
[9] = tested on: K-562 chronic myeloid leukemia cells; test: Antiproliferative assay; format: cell-based; conditions: Homo sapiens, K562, 72 h, read-out: IC50 K-562
In short: as §2

[10] = tested on: eight human tumor cell lines; test: Antiproliferative assay, span over the panel of tumor cell lines; format: cell-based; conditions: 72 h, read-out: IC50 range across tested tumor cell lines
In short: as §2

[11] = tested on: HCT-116 colon carcinoma cells; test: Antiproliferative assay; format: cell-based; conditions: Homo sapiens, HCT-116, 72 h, read-out: IC50 HCT-116
In short: as §2

[12] = tested on: Klebsiella pneumoniae (ATCC 27736); test: Antibacterial MIC, macrodilution method, K. pneumoniae; format: cell-based; conditions: ATCC27736, read-out: MIC K. pneumoniae
In short: as §1

salmon sperm DNA = test: Fluorescent intercalator displacement; format: binding; conditions: tested at 250, 100 and 40 μM; result in words
In short: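 Competitive fluorescence-polarization displacement. Acridine orange (50 nM) and salmon sperm DNA (6 μg/mL) were mixed with test compound at 250, 100 or 40 μM in HEN buffer (10 mM HEPES pH 7.5, 1 mM EDTA, 100 mM NaCl). Mixtures stood 20 min in the dark. mP was normalized to the DMSO control, with mitoxantrone (10 μM) as positive control.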

PBMC from healthy donors = test: Cytotoxicity test on normal peripheral blood mononuclear cells; format: cell-based, human; conditions: PBMC of two healthy donors, 72 h, result in words
[13] = tested on: Z-138 non-Hodgkin's lymphoma cells; test: Antiproliferative assay; format: cell-based, human; conditions: read-out: IC50 Z-138; 72 h incubation, two independent experiments
In short: as §2

Row | Structure (SMILES) | MIC [1] [µg/mL] | IC50 [2] [µM] | MIC [3] [µg/mL] | IC50 [4] [µM] | IC50 [5] [µM] | IC50 [6] [µM] | MIC [7] [µg/mL] | MIC E. faecalis [8] [µg/mL] | IC50 [9] [µM] | IC50 [10] [µM] | IC50 [11] [µM] | MIC [12] [µg/mL] | DNA intercalation (acridine orange displacement, fluorescence polarization) (salmon sperm DNA) | IC50 [13] [µM] | Impact on viability of normal PBMC (MTS) (PBMC from healthy donors; 100 to 0.006 μM) | Dead and apoptotic PBMC (propidium iodide, caspase 3/7, IncuCyte) (PBMC from healthy donors)
1 | O=C(COc1ccc(-c2nc3ccc(F)cc3[nH]2)cc1F)N1CCOCC1 [Compound 27, 2-(2-Fluoro-4-(6-fluoro-1H-benzo[d]imidazol-2-yl)phenoxy)-1-morpholinoethan-1-one] | > 256 | > 100 | > 256 | > 100 | > 100 | > 100 | > 256 |  | > 100 |  | > 100 | > 256 | exhibit clear intercalating properties |  |  | 
2 | CCN(CC)CCOc1ccc(-c2nc3ccc(Cl)cc3[nH]2)cc1F [Compound 23, 2-(4-(6-Chloro-1H-benzo[d]imidazol-2-yl)-2-fluorophenoxy)-N,N-diethylethan-1-amine] | > 256 | 4.4 ± 0.5 | 256 (≈ 707 µM) | 2.2 ± 0.5 | 2.3 ± 0.8 | 5 ± 1.3 | 256 (≈ 707 µM) |  | 2 ± 0.7 | 2 to 9.4 | 9.4 ± 1.2 | > 256 | scored best in the binding assay |  | Only at the highest tested concentration (100 μM), there was an impact on the viability of these normal cells | caused apoptosis in normal cells only at the highest applied concentration of 100 μM; also recorded: an increase in the number of dead and apoptotic cells was observed at 100 μM
3 | Fc1cc(-c2nc3ccc(Cl)cc3[nH]2)ccc1OCCN1CCOCC1 [Compound 24, 4-(2-(4-(6-Chloro-1H-benzo[d]imidazol-2-yl)-2-fluorophenoxy)ethyl)morpholine] | > 256 | > 100 | > 256 | > 100 | > 100 | > 100 | > 256 |  | > 100 |  | > 100 | > 256 |  | ≥ 80.5 |  | 
4 | O=C(COc1ccc(-c2nc3ccccc3[nH]2)cc1F)N1CCOCC1 [Compound 22, 2-(4-(1H-Benzo[d]imidazol-2-yl)-2-fluorophenoxy)-1-morpholinoethan-1-one] |  | > 100 |  | > 100 | > 100 | > 100 |  |  | > 100 |  | > 100 |  | exhibit clear intercalating properties |  |  | 
5 | O=C(COc1ccc(-c2nc3ccc(Cl)cc3[nH]2)cc1F)N1CCOCC1 [Compound 25, 2-(4-(6-Chloro-1H-benzo[d]imidazol-2-yl)-2-fluorophenoxy)-1-morpholinoethan-1-one] | > 256 | > 100 | > 256 | > 100 | > 100 | > 100 | > 256 |  | > 100 |  | > 100 | > 256 |  | ≥ 64.8 |  | 
6 | Fc1ccc2nc(-c3ccc(OCc4cn(CCN5CCOCC5)nn4)cc3)[nH]c2c1 [Compound 30, 4-(2-(4-((4-(6-Fluoro-1H-benzo[d]imidazol-2-yl)phenoxy)methyl)-1H-1,2,3-triazol-1-yl)ethyl)morpholine] | > 256 | ≥ 60.6 | > 256 | 58.8 ± 1.9 | 46.9 ± 4.4 | > 100 | > 256 |  | > 100 |  | > 100 | > 256 |  |  |  | 
7 | Fc1cc(-c2nc3ccc(Cl)cc3[nH]2)ccc1OCc1cn(CCN2CCOCC2)nn1 [Compound 32, 4-(2-(4-((4-(6-Chloro-1H-benzo[d]imidazol-2-yl)-2-fluorophenoxy)methyl)-1H-1,2,3-triazol-1-yl)ethyl)morpholine] | > 256 | > 100 | > 256 | 54.9 ± 5.1 | > 100 | > 100 | > 256 |  | > 100 |  | > 100 | > 256 |  |  |  | 

Further lines, with some results ahead:

Row | MIC [1] [µg/mL] | IC50 [2] [µM] | MIC [3] [µg/mL] | IC50 [4] [µM] | IC50 [5] [µM] | IC50 [6] [µM] | MIC [7] [µg/mL] | MIC E. faecalis [8] [µg/mL] | IC50 [9] [µM] | IC50 [10] [µM] | IC50 [11] [µM] | MIC [12] [µg/mL] | DNA intercalation (acridine orange displacement, fluorescence polarization) (salmon sperm DNA) | IC50 [13] [µM] | Structure (SMILES) | Impact on viability of normal PBMC (MTS) (PBMC from healthy donors; 100 to 0.006 μM) | Dead and apoptotic PBMC (propidium iodide, caspase 3/7, IncuCyte) (PBMC from healthy donors)
8 | > 256 | 51.6 ± 1.5 | 64 (≈ 179 µM) | 45 ± 5.1 | > 100 | > 100 | 256 (≈ 715 µM) | 0.25 (≈ 0.699 µM) | 37.3 ± 3.9 | 37.3 to 79.8 | > 100 | > 256 |  |  | Clc1ccc2nc(-c3ccc(OCCN4CCOCC4)cc3)[nH]c2c1 [Compound 16, 4-(2-(4-(6-Chloro-1H-benzo[d]imidazol-2-yl)phenoxy)ethyl)morpholine] |  | 
9 | > 256 | 29.2 ± 2.2 | > 256 | 25.1 ± 3.7 | 41.3 ± 3.7 | 44 ± 0.8 | 256 (≈ 744 µM) |  | 8.7 ± 1.1 |  | 47.2 ± 1.8 | > 256 |  |  | CCN(CC)CCOc1ccc(-c2nc3ccc(Cl)cc3[nH]2)cc1 [Compound 15, 2-(4-(6-Chloro-1H-benzo[d]imidazol-2-yl)phenoxy)-N,N-diethylethan-1-amine] |  | 
10 |  | > 100 |  | ≥ 69.1 | > 100 | > 100 |  |  | > 100 | 37.3 to 79.8 | > 100 |  |  |  | Fc1ccc2nc(-c3ccc(OCCN4CCOCC4)cc3)[nH]c2c1 [Compound 19, 4-(2-(4-(6-Fluoro-1H-benzo[d]imidazol-2-yl)phenoxy)ethyl)morpholine] |  | 
11 | > 256 | > 100 | > 256 | 28.5 ± 4.4 | > 100 | > 100 | > 256 | 0.5 (≈ 1.34 µM) | > 100 |  | > 100 | > 256 |  |  | O=C(COc1ccc(-c2nc3ccc(Cl)cc3[nH]2)cc1)N1CCOCC1 [Compound 17, 2-(4-(6-Chloro-1H-benzo[d]imidazol-2-yl)phenoxy)-1-morpholinoethan-1-one] |  | 
12 | > 256 | 33.8 ± 3.3 | > 256 | 35.4 ± 2.7 | 35.9 ± 1.3 | 51.5 ± 0.1 | > 256 |  | 19.1 ± 1.8 |  | 49.5 ± 0.4 | > 256 | scored best in the binding assay |  | CCN(CC)CCOc1ccc(-c2nc3ccc(F)cc3[nH]2)cc1F [Compound 26, N,N-Diethyl-2-(2-fluoro-4-(6-fluoro-1H-benzo[d]imidazol-2-yl)phenoxy)ethan-1-amine] |  | 
13 | > 256 | 54.2 ± 4.1 | > 256 | 42.1 ± 3.7 | > 100 | > 100 | > 256 |  | 79.8 ± 1.3 | 37.3 to 79.8 | > 100 | > 256 |  |  | c1ccc2[nH]c(-c3ccc(OCCN4CCOCC4)cc3)nc2c1 [Compound 13, 4-(2-(4-(1H-Benzo[d]imidazol-2-yl)phenoxy)ethyl)morpholine] |  | 
14 | > 256 | 46.4 ± 1.3 | > 256 | 47.7 ± 3.2 | 52.4 ± 1.3 | ≥ 65.1 | > 256 |  | 38.2 ± 4.5 |  | > 100 | > 256 |  |  | CCN(CC)CCOc1ccc(-c2nc3ccccc3[nH]2)cc1 [Compound 12, 2-(4-(1H-Benzo[d]imidazol-2-yl)phenoxy)-N,N-diethylethan-1-amine] |  | 
15 | > 256 | ≥ 70 | > 256 | 47.2 ± 0.4 | > 100 | > 100 | 256 (≈ 633 µM) |  | ≥ 88 |  | > 100 | > 256 |  |  | c1ccc2[nH]c(-c3ccc(OCc4cn(CCN5CCOCC5)nn4)cc3)nc2c1 [Compound 28, 4-(2-(4-((4-(1H-Benzo[d]imidazol-2-yl)phenoxy)methyl)-1H-1,2,3-triazol-1-yl)ethyl)morpholine] |  | 
